The source of these data is ChEMBL document CHEMBL1139917, “Synthesis of isoquinuclidine analogs of chloroquine: antimalarial and antileishmanial activity” (Bioorg Med Chem, 2007).

Each structure is given as a SMILES string. Values after ≈ are worked out from the molar mass of the structure shown.

The subject of data set [1] is Plasmodium falciparum. Description: Antimalarial activity against chloroquine-sensitive Plasmodium falciparum D6. It is filed as functional, organism-based. The procedure, abridged: (§1)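 P. falciparum D6 (Sierra Leone, chloroquine-sensitive) and W2 (Indochina, chloroquine-resistant) clones were kept in type A human RBCs and subcultured daily. The assay used infected-cell suspensions at 2% parasitemia and 2% hematocrit in 96-well microplates, run in duplicate across several concentrations. IC50 was taken from dose curves. Artemisinin and chloroquine served as drug controls, with DMSO as vehicle control.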

The nature of data set [2]: Selectivity index, ratio of IC50 for Vero cells to IC50 for chloroquine-sensitive Plasmodium falciparum D6. It is filed as functional. The essentials:
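Ratio of Vero cell cytotoxicity (Neutral Red, run in parallel) to activity against P. falciparum D6 (Sierra Leone, chloroquine-sensitive). Parasite assay: D6 grown in type A human RBCs, subcultured daily; infected cells at 2% parasitemia, 2% hematocrit in 96-well plates; duplicate wells at several concentrations. IC50 from dose curves; DMSO vehicle control.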

The subject of data set [3] is Plasmodium falciparum. As to the kind of experiment: Antimalarial activity against chloroquine-resistant Plasmodium falciparum W2. It is filed as functional, organism-based. The essentials: as §1
Data set [4] is described as follows: Selectivity index, ratio of IC50 for Vero cells to IC50 for chloroquine-resistant Plasmodium falciparum W2. The data set is classed as functional. The procedure, abridged: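 Vero (monkey kidney fibroblast) cytotoxicity was run in parallel with the P. falciparum W2 assay using the Neutral Red assay, with IC50 taken from growth inhibition curves. The selectivity index is the Vero IC50 divided by the W2 IC50.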

The next data set has as its system Vero. Description: Cytotoxicity against Vero cells by neutral red assay. It is filed as cell-based. The following applies: chlorocebus sabaeus. The procedure, abridged: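 VERO (monkey kidney fibroblast) cells tested in parallel with the antiparasitic assays. Viability read by Neutral Red assay. IC50 computed from growth inhibition curve.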
A further data set concerns Leishmania donovani. As to the kind of experiment: Antileishmanial activity against Leishmania donovani promastigotes after 72 hrs by Alamar blue assay. It is filed as functional, organism-based. The essentials:
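Leishmania donovani promastigote culture at 2 × 10⁶ cells/mL, 96-well format; compounds diluted in DMSO. Incubation 72 h at 26 °C. Growth read by Alamar blue adapted to fluorometric readout. Pentamidine and amphotericin B as standard agents. IC50 computed from growth inhibition curve.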
A general note: Alamar Blue is a resazurin reagent that responds to reducing activity.

In general, IC50 refers to the concentration at which inhibition is half-maximal. As a reminder, the IC90 is the concentration at which the effect reaches the 90% level. A low value points to greater potency. Take `CCN(CC)CC1CC2CCC1N(c1ccnc3cc(Cl)ccc13)C2` (stereo not drawn): the IC50 with Plasmodium falciparum [1] came to 0.31 µg/mL (≈ 0.866 µM); in the data set on Plasmodium falciparum [3], 0.2 µg/mL (≈ 0.559 µM); with Leishmania donovani, 3.8 µg/mL (≈ 10.6 µM). The entries for the “Ratio IC50” value in data set [2] and in data set [4] were >15.4 and >23.8, respectively. In addition, the Activity result with Vero is listed as “Non-toxic”. The molecule further came in with an IC90 in the data set on Leishmania donovani of 8 µg/mL (≈ 22.4 µM).

In the data set with Leishmania donovani, `N=C(N)c1ccc(OCCCCCOc2ccc(C(=N)N)cc2)cc1` [PENTAMIDINE] showed an IC50 of 2.8 µg/mL (≈ 8.22 µM) and an IC90 of 10 µg/mL (≈ 29.4 µM).

Regarding `N#CC1CC2CCC1N(c1ccnc3cc(Cl)ccc13)C2` (stereo not drawn), the IC50 with Plasmodium falciparum [1] worked out at 0.35 µg/mL (≈ 1.18 µM); in the data set on Plasmodium falciparum [3] it was 0.17 µg/mL (≈ 0.571 µM); with Leishmania donovani it was 16 µg/mL (≈ 53.7 µM). The “Ratio IC50” value in data set [2] was >13.6; in data set [4], >28. The Activity result in the data set on Vero was “Non-toxic”. Further, the IC90 in the data set on Leishmania donovani amounted to 33 µg/mL (≈ 111 µM).

Regarding `C[C@@H]1[C@H](O)[C@@H](C)/C=C/C=C/C=C/C=C/C=C/C=C/C=C/[C@H](O[C@@H]2O[C@H](C)[C@@H](O)[C@H](N)[C@@H]2O)C[C@@H]2O[C@](O)(C[C@@H](O)C[C@@H](O)[C@H](O)CC[C@@H](O)C[C@@H](O)CC(=O)O[C@H]1C)C[C@H](O)[C@H]2C(=O)O` [AMPHOTERICIN B], in the data set with Leishmania donovani, the IC50 was found to be 0.18 µg/mL (≈ 0.195 µM) and the IC90 is 1.8 µg/mL (≈ 1.95 µM).

As to `NCC1CC2CCC1N(c1ccnc3cc(Cl)ccc13)C2` (stereo not drawn), the values for the IC50 in the data set on Plasmodium falciparum [1], in the data set with Plasmodium falciparum [3] and with Leishmania donovani were 0.13 µg/mL (≈ 0.431 µM), 0.18 µg/mL (≈ 0.596 µM) and 4.2 µg/mL (≈ 13.9 µM), respectively. Further, the “Ratio IC50” value in data set [2] is listed as >36.6; in data set [4] it was >26.4. For the same molecule, the Activity entry in the data set on Vero is recorded as “Non-toxic”. In the data set on Leishmania donovani, this molecule showed a 90% effect concentration (IC90) of 20 µg/mL (≈ 66.3 µM).

For `CCNCC1CC2CCC1N(c1ccnc3cc(Cl)ccc13)C2` (stereo not drawn), the IC50 in the data set with Plasmodium falciparum [1] was found to be 0.28 µg/mL (≈ 0.849 µM); with Plasmodium falciparum [3], 0.11 µg/mL (≈ 0.333 µM); with Leishmania donovani it was 7.2 µg/mL (≈ 21.8 µM). Besides, the “Ratio IC50” value in data set [2] was >17; in data set [4] it was >43.2. Moreover, the Activity result in the data set with Vero is on record as “Non-toxic”. The molecule further returned an IC90 in the data set with Leishmania donovani of 29 µg/mL (≈ 87.9 µM).

Consider `CN1CC2CCC1C(CNc1ccnc3cc(Cl)ccc13)C2` (stereo not drawn), for which the IC50 was found to be 0.0038 µg/mL (≈ 0.012 µM) in the data set with Plasmodium falciparum [1], 0.004 µg/mL (≈ 0.0127 µM) with Plasmodium falciparum [3] and 3 µg/mL (≈ 9.5 µM) in the data set on Leishmania donovani. Besides, the figures for the “Ratio IC50” value in data set [2] and in data set [4] were >1252.3 and >1190, respectively. The Activity entry in the data set on Vero was “Non-toxic”. The same molecule had an IC90 in the data set with Leishmania donovani of 6.5 µg/mL (≈ 20.6 µM).

Regarding `C[C@@H]1CC[C@H]2[C@@H](C)C(=O)O[C@@H]3O[C@@]4(C)CC[C@@H]1[C@]32OO4` [ARTEMISININ], the results for the IC50 with Plasmodium falciparum [1] and in the data set with Plasmodium falciparum [3] were 0.0036 µg/mL (≈ 0.0128 µM) and 0.0018 µg/mL (≈ 0.00638 µM), respectively.

On to `CN(C)CC1CC2CCC1N(c1ccnc3cc(Cl)ccc13)C2` (stereo not drawn), for which the IC50 is 0.012 µg/mL (≈ 0.0364 µM) in the data set with Plasmodium falciparum [1], 0.018 µg/mL (≈ 0.0546 µM) in the data set on Plasmodium falciparum [3] and 1.9 µg/mL (≈ 5.76 µM) in the data set with Leishmania donovani. The “Ratio IC50” value is listed as >396.7 in data set [2] and >264.4 in data set [4]. Also, in the data set on Vero, the Activity result is reported as “Non-toxic”. Further, the 90% effect level with Leishmania donovani (IC90) was put at 6 µg/mL (≈ 18.2 µM).
